ChEMBL document CHEMBL4354800, “Amphiphilic nebramine-based hybrids Rescue legacy antibiotics from intrinsic resistance in multidrug-resistant Gram-negative bacilli” (Eur J Med Chem, 2019)
Calls of active or inactive are those of the source. No cut-off for these calls is given here.

How the values were obtained:
Acinetobacter baumannii [1] = test: Synergistic antibacterial activity against multidrug-resistant Acinetobacter baumannii ATCC 17978 assessed as fractional inhibitory concentration index in presence of rifampicin incubated for 18 hrs by broth dilution method; type: functional
Pseudomonas aeruginosa [2] = test: Antimicrobial activity against XDR Pseudomonas aeruginosa isolate PA264 infected in Galleria mellonella larvae assessed as survival rate at 75 mg/kg co-administered with 75 mg/kg rifampicin at 2 hrs post-inoculation measured after 24 hrs relative to control; type: functional
Method in brief: (§1)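 G. mellonella larvae were injected with ~5 CFU of P. aeruginosa PA264 (10 µL of 5 × 10^2 CFU/mL in PBS) and held 2 h at 37 °C. A single 10 µL injection followed: monotherapy or rifampicin + compound (25+25, 50+50 or 75+75 mg/kg), with PBS as control. Larvae kept at 37 °C were scored every 6 h to 24 h; dead = no response to touch. n = 30 (two runs of 15); Kaplan-Meier.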

Escherichia coli = test: Synergistic antibacterial activity against Escherichia coli 107115 assessed as fractional inhibitory concentration index in presence of minocycline incubated for 18 hrs by broth dilution method; type: functional
Method in brief: (§2)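 Checkerboard titration of the adjuvant against the antibiotic, run under the CLSI microdilution conditions (MHB, 5 × 10^5 CFU/mL, 18 h, 37 °C). Each agent's FIC is its MIC in combination divided by its MIC alone; FICI is the sum of the two FICs. FICI ≤0.5 was read as synergy, >0.5–4.0 as no interaction, and >4.0 as antagonism.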

Pseudomonas aeruginosa [3] = test: Antimicrobial activity against XDR Pseudomonas aeruginosa isolate PA264 infected in Galleria mellonella larvae assessed as survival rate at 50 mg/kg co-administered with 50 mg/kg rifampicin at 2 hrs post-inoculation measured after 24 hrs relative to control; type: functional; method in brief: as §1
Pseudomonas aeruginosa [4] = test: Potentiation of minocycline-induced antibacterial activity against wild type Pseudomonas aeruginosa PAO1 assessed as fold reduction in minocycline MIC at 4.1 uM incubated for 18 hrs by broth microdilution method; type: functional
Method in brief: (§3)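 Antibiotic MIC determined by CLSI broth microdilution (MHB, 5 × 10^5 CFU/mL, 18 h, 37 °C), once alone and once with a fixed concentration of the adjuvant. Potentiation is the ratio of the antibiotic MIC alone to its MIC in the presence of the adjuvant.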

Pseudomonas aeruginosa [5] = test: Potentiation of rifampicin-induced bactericidal activity in MDR/XDR Pseudomonas aeruginosa isolate PA259-96918 harboring GyrA T83I mutant assessed as decrease in viable bacterial count at 1 ug/ml incubated for 8 hrs in presence of 1 ug/ml rifampicin by time kill curve assay; type: functional, organism-based
Method in brief: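 Time-kill assay against XDR P. aeruginosa PA259. Overnight culture adjusted to 0.5 McFarland in saline, diluted 1:50 in LB. Incubated at 37 °C for 24 h with rifampicin and adjuvant, alone or combined at various concentrations. Aliquots taken at intervals, serially diluted in PBS and plated on LB agar. Colonies counted after 20 h at 37 °C. Untreated cells as control.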

Klebsiella pneumoniae [6] = test: Potentiation of rifampicin-induced antibacterial activity against Klebsiella pneumoniae 113254 assessed as fold reduction in rifampicin MIC at 4.1 uM incubated for 18 hrs by broth dilution method; type: functional; method in brief: as §3
Klebsiella pneumoniae [7] = test: Synergistic antibacterial activity against Klebsiella pneumoniae 113250 assessed as fractional inhibitory concentration index in presence of rifampicin incubated for 18 hrs by broth dilution method; type: functional; method in brief: as §2
Acinetobacter baumannii [8] = test: Antimicrobial activity against multidrug-resistant Acinetobacter baumannii ATCC 17978 incubated for 18 hrs by broth dilution method; type: functional; conditions: ATCC 17978, 18 h
Method in brief: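 Broth microdilution per CLSI: overnight cultures set to 0.5 McFarland in saline, diluted 1:50 in Mueller-Hinton broth to a final 5 × 10^5 CFU/mL, added to 2-fold serial dilutions, incubated 18 h at 37 °C; MIC is the lowest concentration without visible turbidity, confirmed at 590 nm.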

[9] = Toxicity in Galleria mellonella larvae assessed as tolerability by measuring larval survival at 100 mg/kg incubated for > 96 hrs; type: organism-based; conditions: in vivo
Method in brief: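 Uninfected G. mellonella larvae, ten per group, were injected with agent alone at 100 or 200 mg/kg. Larvae were held at 37 °C and monitored for survival for 96 h.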

Acinetobacter baumannii [10] = test: Potentiation of minocycline-induced antibacterial activity against […] Acinetobacter baumannii ATCC 17978 assessed as fold reduction in minocycline MIC at 4.1 uM incubated for 18 hrs by broth dilution method; type: functional
Method in brief: (§4)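 CLSI broth microdilution. Overnight cultures were set to 0.5 McFarland in saline, diluted 1:50 in Mueller-Hinton broth to a final 5 × 10^5 CFU/mL, and incubated 18 h at 37 °C against 2-fold antibiotic dilutions. A fixed adjuvant level was present throughout. MIC = lowest concentration with no visible turbidity, confirmed at 590 nm. Potentiation = fold drop in antibiotic MIC versus antibiotic alone.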

Pseudomonas aeruginosa [11] = test: Potentiation of minocycline-induced antibacterial activity against MDR/XDR Pseudomonas aeruginosa isolate PA264-104354 harboring GyrA T83I mutant assessed as fold reduction in minocycline MIC at 7.5 uM incubated for 18 hrs by broth microdilution method; type: functional
Pseudomonas aeruginosa [12] = test: Potentiation of minocycline-induced antimicrobial activity against MDR/XDR Pseudomonas aeruginosa isolate 91433 devoid of GyrA Thr83Ile mutant assessed as minocycline MIC50 incubated for 18 hrs by broth microdilution method (reference value: 16 microg/ml); type: functional; conditions: isolate 91433, 18 h
Pseudomonas aeruginosa [13] = test: Potentiation of minocycline-induced antibacterial activity against wild type Pseudomonas aeruginosa PAO1 assessed as fold reduction in minocycline MIC at 7.5 uM incubated for 18 hrs by broth microdilution method; type: functional; method in brief: as §3
Klebsiella pneumoniae [14] = test: Potentiation of rifampicin-induced antibacterial activity against Klebsiella pneumoniae 116381 assessed as fold reduction in rifampicin MIC at 7.5 uM incubated for 18 hrs by broth dilution method; type: functional; method in brief: as §3
Pseudomonas aeruginosa [15] = test: Potentiation of minocycline-induced antimicrobial activity against MDR/XDR Pseudomonas aeruginosa isolate PA264-104354 harboring GyrA Thr83Ile mutant assessed as minocycline MIC50 incubated for 18 hrs by broth microdilution method (reference value: 16 microg/ml); type: functional; conditions: isolate PA264-104354, 18 h
Pseudomonas aeruginosa [16] = test: Potentiation of rifampicin-induced antimicrobial activity against MDR/XDR Pseudomonas aeruginosa isolate PA259-96918 harboring GyrA Thr83Ile mutant assessed as rifampicin MIC80 incubated for 18 hrs by broth microdilution method (reference value: 16 microg/ml); type: functional; conditions: isolate PA259-96918, 18 h
Pseudomonas aeruginosa [17] = test: Potentiation of moxifloxacin-induced antibacterial activity against wild type Pseudomonas aeruginosa PAO1 assessed as fold reduction in moxifloxacin MIC at 7.5 uM incubated for 18 hrs by broth microdilution method; type: functional; method in brief: as §4
Pseudomonas aeruginosa [18] = test: Potentiation of moxifloxacin-induced antibacterial activity against MDR/XDR Pseudomonas aeruginosa isolate PA260-97103 harboring GyrA T83I mutant assessed as fold reduction in moxifloxacin MIC at 7.5 uM incubated for 18 hrs by broth microdilution method; type: functional; method in brief: as §4
Pseudomonas aeruginosa [19] = test: Potentiation of minocycline-induced antibacterial activity against MDR/XDR Pseudomonas aeruginosa isolate PA260-97103 harboring GyrA T83I mutant assessed as fold reduction in minocycline MIC at 9 uM incubated for 18 hrs by broth microdilution method; type: functional

SMILES: Cl.Cl.Cl.Cl.Cl.NC[C@H]1O[C@H](O[C@H]2[C@H](OCCCCCCCCCCCCN3CCN(c4cc5c(cc4F)c(=O)c(C(=O)O)cn5C4CC4)CC3)[C@@H](O)[C@H](N)C[C@@H]2N)[C@H](N)C[C@@H]1O
- fractional inhibitory concentration index (FICI) (Acinetobacter baumannii [1]): 0.016
- survival at 75 mg/kg (Pseudomonas aeruginosa [2]): 53%
- fractional inhibitory concentration index (FICI) (Escherichia coli): 0.133
- survival at 50 mg/kg (Pseudomonas aeruginosa [3]): 33%
- fold change (FC) (Pseudomonas aeruginosa [4]): 32
- Activity (Pseudomonas aeruginosa [5]): Active
- fold change (FC) (Klebsiella pneumoniae [6]): 64
- fractional inhibitory concentration index (FICI) (Klebsiella pneumoniae [7]): 0.039
- MIC (Acinetobacter baumannii [8]): 128 µg/mL
- Activity [9]: Non-Toxic
- fold change (FC) (Acinetobacter baumannii [10]): 2

SMILES: COc1c(N2C[C@@H]3CCCN(CCCCCCCCCCCCO[C@@H]4[C@@H](O)[C@H](N)C[C@H](N)[C@H]4O[C@H]4O[C@H](CN)[C@@H](O)C[C@H]4N)[C@@H]3C2)c(F)cc2c(=O)c(C(=O)O)cn(C3CC3)c12.Cl.Cl.Cl.Cl.Cl
- fold change (FC) (Pseudomonas aeruginosa [11]): 64
- MIC50 (Pseudomonas aeruginosa [12]): 0.5 µg/mL
- fold change (FC) (Pseudomonas aeruginosa [13]): 8
- fold change (FC) (Klebsiella pneumoniae [14]): >=1024
- MIC50 (Pseudomonas aeruginosa [15]): 0.5 µg/mL
- MIC80 (Pseudomonas aeruginosa [16]): 0.13 µg/mL
- fold change (FC) (Pseudomonas aeruginosa [17]): 8
- fold change (FC) (Pseudomonas aeruginosa [18]): 64

SMILES: Cl.Cl.Cl.Cl.Cl.Cl.NC[C@H]1O[C@H](O[C@H]2[C@H](OCCCCCCCCCCN3CCN(Cc4cccc5ccccc45)CC3)[C@@H](O)[C@H](N)C[C@@H]2N)[C@H](N)C[C@@H]1O
- fold change (FC) (Pseudomonas aeruginosa [19]): 64
